Screening results as filed in PubChem.
Shown are actives, neighbours in structure and some others; about 4.1% of the full set was active somewhere.
KCC2 mod = modulators of human KCC2 chloride dependent transport | Q9H2X9 | KCC2 cells, thallium flux FluoZin-2 fluorescence | B-score of Tl+ flux slope (higher = more flux/activation; lower = inhibition) at 10 µM | actives 2.2% (n = 190,000) | AID 1456;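 active means thallium flux slope and its plate-corrected score both differing from the plate sample mean at a set confidence after two filtering rounds, in either direction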;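 further: slope of fluorescence scaled to starting intensity during 10 to 20 s after thallium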
KCNQ1 block = blocks the human KCNQ1 potassium channel. CHO-K1 KCNQ1, FluxOR thallium flux fluorescence; hits give high values. P51787. B-score at 10 µM. actives 1.3% (n = 310,000). AID 2642;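 active means compounds whose thallium flux B-score, printed positive for inhibition, exceeds three library SD while starting fluorescence stays within three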;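 further: channel opened by potassium depolarization with thallium stimulus after 20 min compound exposure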
KCNQ1 pot = potentiates or activates the human KCNQ1 potassium channel | B-score at 10 µM | actives 0.35% (n = 310,000) | P51787 | CHO-K1 KCNQ1, thallium flux FluxOR fluorescence; hits give high values;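 active means fluorescence ratio B-score, a plate-corrected score, at least three library SD, with initial intensity B-score within 5 SD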
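Test system: CHO-K1 cells stably expressing KCNQ1 / Medium: assay buffer / Also added: depolarizing K+/Tl+ stimulus, K2SO4 and Tl2SO4 each 12.5 mM in 5x stock / Incubation: 90 min dye loading and 20 min compound exposure, both at room temperature / Signal: thallium influx via FluxOR fluorescence, kinetic imaging / Evaluation: B score of baseline-normalized fluorescence ratio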
KCNK9 block = human KCNK9 channel inhibition. B-score at 10 µM. Q9NPC2. HEK293 KCNK9, FluxOR thallium flux fluorescence; hits give low values. actives 1.2% (n = 310,000). AID 488922;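 active means ratio B-score over 3 SD below the library mean, with starting fluorescence within 5 SD of its mean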;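 further: negative B-score means less thallium flux so channel inhibition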
Target sequence (Q9NPC2 whole entry, looked up): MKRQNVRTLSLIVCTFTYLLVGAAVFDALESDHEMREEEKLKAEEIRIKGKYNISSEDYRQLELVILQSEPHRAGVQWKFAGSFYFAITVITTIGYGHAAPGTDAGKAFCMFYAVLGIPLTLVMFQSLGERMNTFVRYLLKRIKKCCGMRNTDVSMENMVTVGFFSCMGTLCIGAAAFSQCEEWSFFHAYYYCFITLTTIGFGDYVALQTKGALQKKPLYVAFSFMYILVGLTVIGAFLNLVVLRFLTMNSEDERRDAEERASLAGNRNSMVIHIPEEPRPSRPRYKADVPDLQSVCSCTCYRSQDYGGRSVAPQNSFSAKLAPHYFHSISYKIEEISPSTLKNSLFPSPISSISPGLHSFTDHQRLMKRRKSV
hERG protect = shields human hERG channel from block by proarrhythmic agents; Q12809; CHO-hERG, FluxOR thallium flux, dofetilide IC70 present; activation (rescue from dofetilide block), less the hit threshold, % at 10 µM; actives 0.51% (n = 310,000);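 active means activation above the mean of controls blocked by dofetilide plus 5 SD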;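 further: thallium influx through hERG after potassium depolarization seen as dye fluorescence rise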
KCNK3 block = human KCNK3 channel inhibition, primary screen | B-score at 10 µM | O14649 | CHO-KCNK3 thallium flux, FluxOR fluorescence; hits give low values | actives 0.84% (n = 340,000);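 active means B-score under library mean minus 4 SD, starting fluorescence ratio at most library mean plus 5 SD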;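 further: more negative B-score means stronger inhibition of thallium flux through KCNK3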
* hit, by the source's call.

How did CCOC(=O)c1cnc(-n2nc(C)cc2C)nc1NNc1cc(-c2ccccc2)nc(C)n1 do in these assays?
KCC2 mod: 0.7; KCNQ1 block: 6*; KCNQ1 pot: inactive; KCNK9 block: inactive; hERG protect: -11

Results for CC1=CC2=NC(=O)/C(=C\c3cccn3CCOc3cc(C)cc(C)c3)C(=N)N2O1 ?
KCC2 mod: -0.72; KCNQ1 block: inactive; KCNQ1 pot: inactive; KCNK9 block: -7.9*; hERG protect: -5; KCNK3 block: inactive

What do the screens show for `Cc1cc(C(=O)N2CCCC(N3CCN(c4ccccc4C)CC3)C2)nc(C)n1` (centres undefined)?
KCNQ1 block: inactive; KCNQ1 pot: inactive; KCNK9 block: inactive; hERG protect: -9; KCNK3 block: inactive

How did O=C(Nc1nnc(C2CCCO2)s1)c1ccc(Br)cc1 (centres undefined) do in these assays?
KCNK3 block: inactive

Results for CCOC(=O)/C(=N\Nc1ccccc1Cl)N1CCN(Cc2ccccc2)CC1 ?
KCC2 mod: -0.51; KCNQ1 block: 7*; KCNQ1 pot: inactive; KCNK9 block: -8*; hERG protect: -6; KCNK3 block: inactive

What do the screens show for `CC(=O)OC(C(=O)NCS(=O)(=O)c1ccc(C)cc1)c1cccnc1` (centres undefined)?
KCC2 mod: 0.036; KCNQ1 block: inactive; KCNQ1 pot: inactive; KCNK9 block: inactive; hERG protect: 4.8*; KCNK3 block: inactive

How did S=c1nc(-c2ccccc2)[nH]n1-c1ccccc1 do in these assays?
KCC2 mod: 53*; KCNQ1 block: inactive; KCNQ1 pot: 74*; KCNK9 block: inactive; hERG protect: 15*; KCNK3 block: inactive

How did O=S(=O)(Nc1ccc(Cl)cn1)c1ccccc1 do in these assays?
KCC2 mod: 0.31; KCNQ1 block: inactive; KCNQ1 pot: inactive; KCNK9 block: inactive; hERG protect: -4; KCNK3 block: inactive

What do the screens show for `Cc1ccccc1-n1nnnc1SCC(=O)Nc1ccc(S(=O)(=O)N2CCCC2)cc1`?
KCC2 mod: -0.0012; KCNQ1 block: inactive; KCNQ1 pot: inactive; KCNK9 block: inactive; hERG protect: 0; KCNK3 block: inactive

Results for CC(=O)c1ccc(NC2=C(N3CCOCC3)C(=O)c3ccccc3C2=O)cc1 ?
KCC2 mod: -0.35; KCNQ1 block: inactive; KCNQ1 pot: inactive; KCNK9 block: inactive; hERG protect: -4; KCNK3 block: inactive

What do the screens show for `COc1ccc(-n2c(=S)[nH]c3ccccc3c2=S)cc1`?
KCNQ1 block: inactive; KCNQ1 pot: 16*; KCNK9 block: inactive; hERG protect: 0; KCNK3 block: inactive

Results for Cn1c(=O)nc2n(Cc3ccccc3)c3ccccc3cc-2c1=O ?
KCC2 mod: -0.23; KCNQ1 block: inactive; KCNQ1 pot: 8*; KCNK9 block: inactive; hERG protect: -5; KCNK3 block: inactive

What do the screens show for `O=C(N/N=C/c1cccs1)c1cc(-c2ccncc2)nc2ccccc12`?
KCC2 mod: -0.81; KCNQ1 block: inactive; KCNQ1 pot: inactive; KCNK9 block: inactive; hERG protect: -3; KCNK3 block: inactive

How did Cc1sc2nc(SCC(=O)c3cc(C)n(CC4CCCO4)c3C)n(C(C)C)c(=O)c2c1C (centres undefined) do in these assays?
KCNQ1 block: inactive; KCNQ1 pot: inactive; KCNK9 block: inactive; hERG protect: -5; KCNK3 block: -8.8*

Results for CCC(C(=O)NC1CCCCC1)N(Cc1cccs1)C(=O)c1snc(C(N)=O)c1N (centres undefined) ?
KCC2 mod: -0.93; KCNQ1 block: 6*; KCNQ1 pot: inactive; KCNK9 block: inactive; hERG protect: -16; KCNK3 block: inactive

What do the screens show for `CCSc1nc2ccccc2n1CCC(=O)O`?
KCC2 mod: -0.57; KCNQ1 block: inactive; KCNQ1 pot: inactive; KCNK9 block: inactive; hERG protect: -5; KCNK3 block: inactive

How did CC(=O)c1nc2ccccc2n1S(=O)(=O)c1ccc(Cl)cc1 do in these assays?
KCC2 mod: -0.29; KCNQ1 block: inactive; KCNQ1 pot: inactive; KCNK9 block: inactive; hERG protect: -9; KCNK3 block: inactive

How did C=CCSC1=NN2CCS(=O)(=O)N=C2S1 do in these assays?
KCC2 mod: 1.7; KCNQ1 block: inactive; KCNQ1 pot: inactive; KCNK9 block: inactive; hERG protect: -17; KCNK3 block: inactive

What do the screens show for `CC(C)(C)c1ccc(C(=O)NC(=S)Nc2nc3c(s2)CCCC3)cc1`?
KCC2 mod: 12*; KCNQ1 block: inactive; KCNQ1 pot: 33*; KCNK9 block: inactive; hERG protect: 28*; KCNK3 block: inactive

Results for Cc1ccc2nc(SCCCCOc3ccccc3)[nH]c2c1 ?
KCC2 mod: -0.47; KCNQ1 block: inactive; KCNQ1 pot: inactive; KCNK9 block: inactive; hERG protect: -2; KCNK3 block: -9.9*

What do the screens show for `Cc1ccc(CCNC(=O)C2CCC(CNc3c(N4CCC(C)CC4)c(=O)c3=O)CC2)cc1` (centres undefined)?
KCC2 mod: 1; KCNQ1 block: inactive; KCNQ1 pot: inactive; KCNK9 block: inactive; hERG protect: -11; KCNK3 block: inactive

Results for c1ccc(-c2nc(NCC3CCCO3)c3ccccc3n2)nc1 (centres undefined) ?
KCC2 mod: 0.79; KCNQ1 block: inactive; KCNQ1 pot: inactive; KCNK9 block: inactive; hERG protect: -15; KCNK3 block: inactive

How did Oc1ccc(N=Nc2ccc3c(c2)OCCO3)c(O)c1 do in these assays?
KCC2 mod: -1.5; KCNQ1 block: inactive; KCNQ1 pot: inactive; KCNK9 block: inactive; hERG protect: -12; KCNK3 block: inactive

What do the screens show for `C=C(C)CN(CC)C(=O)CCc1nnc(CCc2c[nH]c3ccccc23)o1`?
KCC2 mod: -2.1; KCNQ1 block: inactive; KCNQ1 pot: inactive; KCNK9 block: inactive; hERG protect: -6; KCNK3 block: inactive

Results for Cn1cc(Cl)c(C(=O)NC2CCCCCC2)n1 ?
KCC2 mod: 1.3; KCNQ1 block: inactive; KCNQ1 pot: inactive; KCNK9 block: inactive; hERG protect: -6; KCNK3 block: inactive

What do the screens show for `O=C1CC(N2CCN(C3CC(=O)N(CCc4ccccc4)C3=O)CC2)C(=O)N1CCc1ccccc1` (centres undefined)?
KCC2 mod: 0.026; KCNQ1 block: inactive; KCNQ1 pot: inactive; KCNK9 block: inactive; hERG protect: -3; KCNK3 block: inactive
